Measured values as given in ChEMBL document CHEMBL5143736, “Discovery and Optimization of a Synthetic Class of Nectin-4-Targeted CD137 Agonists for Immuno-oncology” (J Med Chem, 2022).
The source made the active and inactive calls. No cut-off for these calls is given here.

Assays:
[1] = molecular target: T1, Tumor necrosis factor receptor superfamily member 9 (Homo sapiens, UniProt Q07011); assay: Agonist activity at recombinant human CD137 expressed in Jurkat T cells co-expressing response element driven luciferase reporter gene co-cultured with Nectin-4 expressing mouse MC38 cells assessed as luminescence measured after 6 hrs by luciferase reporter gene based co-culture assay; assay type: cell-based; details: filed as agonist, DDE = dose-dependent effect
Method in brief: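 Jurkat cells carrying human CD137 and a CD137 response-element luciferase reporter, cocultured for 6 h at 37 °C, 5% CO2 with 10,000 MC38 cells engineered to express mouse Nectin-4 (parental MC38 as negative line). Bio-Glo luminescence read-out, as fold induction over no-test-article wells. Mean of n = 2.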

[2] = molecular target: T1, Tumor necrosis factor receptor superfamily member 9; assay: Agonist activity at human CD137 expressed in human HT-1376 cells measured after 6 hrs by […] microplate reader assay; assay type: cell-based; details: filed as agonist
[3] = molecular target: T1, Tumor necrosis factor receptor superfamily member 9; assay: Agonist activity at human CD137 expressed in human NCI-H292 cells measured after 6 hrs by […] microplate reader assay; assay type: cell-based; details: filed as agonist
[4] = system: PBMC; assay: […] activity in human PBMC stimulated with anti-CD3-mediated CD137 expression in cocultured with […] cell line assessed as increase in secretion of IFN gamma incubated for 48 hrs by Luminex assay; assay type: functional, cell-based; details: DDE = dose-dependent effect
Method in brief: (§1)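 Healthy-donor PBMCs were thawed into R10 medium and cocultured with HT1376 cells at 10:1 effector:target (1×10^5 PBMC:1×10^4 tumor cells per well). Soluble anti-CD3 OKT3 (100 ng/mL) was added on day 0, then compound, 37 °C, 5% CO2. Supernatant IFNγ and IL-2 taken at 24 and 48 h, measured by Luminex. Four-parameter fit, n = 3, repeated in multiple donors.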

[5] = system: PBMC; assay: […] activity in human PBMC stimulated with anti-CD3-mediated CD137 expression in cocultured with […] cell line assessed as increase in secretion of IL2 incubated for 48 hrs by Luminex assay; assay type: functional, cell-based; details: DDE = dose-dependent effect; method in brief: as §1
[6] = molecular target: T1, Tumor necrosis factor receptor superfamily member 9; assay: Binding affinity to human recombinant CD137 by surface plasmon resonance analysis
Method in brief: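 Biacore T200 SPR, human CD137, 25 °C. Peptide series in PBS/0.05% Tween 20 with 0.5% DMSO: top 500 nM (threefold) or 10 μM (twofold), 6 further dilutions. Flow 90 μL/min, 60 s association, 100–600 s dissociation, glycine pH 2 regeneration. DMSO-corrected and double-referenced; kinetic fit gives ka, kd, KD.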

[7] = molecular target: T2, Nectin-4 (Homo sapiens, UniProt Q96NY8); assay: Binding affinity to human Nectin-4 assessed as dissociation constant using 1:1 Nectin-4/CD137 by surface plasmon resonance analysis
T2 sequence (Q96NY8 whole entry): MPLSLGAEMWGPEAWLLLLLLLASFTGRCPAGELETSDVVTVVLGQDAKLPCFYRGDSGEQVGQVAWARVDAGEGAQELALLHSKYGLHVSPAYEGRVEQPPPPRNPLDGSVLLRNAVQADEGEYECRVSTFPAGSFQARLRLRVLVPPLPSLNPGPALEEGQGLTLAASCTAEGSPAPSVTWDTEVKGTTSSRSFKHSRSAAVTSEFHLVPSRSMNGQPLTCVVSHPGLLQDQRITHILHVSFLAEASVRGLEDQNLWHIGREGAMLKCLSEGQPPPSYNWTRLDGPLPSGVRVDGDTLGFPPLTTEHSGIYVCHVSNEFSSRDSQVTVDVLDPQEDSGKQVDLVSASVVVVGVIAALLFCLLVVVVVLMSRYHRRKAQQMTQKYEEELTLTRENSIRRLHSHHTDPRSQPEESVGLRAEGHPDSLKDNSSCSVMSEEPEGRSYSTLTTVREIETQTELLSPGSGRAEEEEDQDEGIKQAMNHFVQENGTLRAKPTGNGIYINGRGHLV
Method in brief: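 SPR kinetics against human Nectin-4 (residues 32–349, baculovirus/Sf21-expressed, FLAG-tagged), 25 °C. Top 100 nM with 6 further twofold dilutions, 50 μL/min, 60 s association, 400–1200 s dissociation, DMSO-corrected. At least four concentrations used to obtain kon, koff and KD.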

T1 sequence (Q07011 whole entry): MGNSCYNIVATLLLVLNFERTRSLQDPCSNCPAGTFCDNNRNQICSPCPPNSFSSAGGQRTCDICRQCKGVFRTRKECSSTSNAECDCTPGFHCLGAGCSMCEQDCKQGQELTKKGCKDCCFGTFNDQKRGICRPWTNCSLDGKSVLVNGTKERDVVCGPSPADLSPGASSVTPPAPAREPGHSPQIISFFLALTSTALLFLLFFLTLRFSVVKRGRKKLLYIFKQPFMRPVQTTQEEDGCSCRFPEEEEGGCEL

CCCC[C@@H]1NC(=O)[C@H](Cc2ccc(O)cc2)NC(=O)[C@@H]2CCCN2C(=O)[C@H](CC(=O)O)NC(=O)[C@H](C)NC(=O)[C@H](Cc2ccccc2)NC(=O)[C@@H]2CSCCC(=O)N3CN(CN(C3)C(=O)CCSC[C@@H](C(=O)N[C@@H](CNC(=O)CCOCCOCCOCCOCCOCCOCCOCCOCCOCCOCCOCCOCCn3cc(CCC(=O)NCCC(=O)N(C)CC(=O)N(C)CC(=O)N(C)CC(=O)N(C)CC(=O)N(C)CC(=O)N(C)CC(=O)N(C)CC(=O)N(C)CC(=O)N(C)CC(=O)N(C)CC(=O)N[C@H]4CSCCC(=O)N5CN6CN(C5)C(=O)CCSC[C@H](NC(=O)[C@@H](CC(=O)O)NC(=O)[C@H](Cc5cccc7ccccc57)NC(=O)[C@@H]5CCCN5C4=O)C(=O)N[C@@H](CCSC)C(=O)N[C@@H](CCCCNC(=N)N)C(=O)N[C@@H](CC(=O)O)C(=O)N[C@@H](Cc4c[nH]c5ccccc45)C(=O)N[C@@H](CO)C(=O)N[C@@H]([C@@H](C)O)C(=O)N4CCC[C@H]4C(=O)N4C[C@H](O)C[C@H]4C(=O)N[C@@H](Cc4c[nH]c5ccccc45)C(=O)N[C@H](C(N)=O)CSCCC6=O)nn3)C(N)=O)NC1=O)C(=O)CCSC[C@H](NC(=O)[C@H](C)NC(C)=O)C(=O)NC([C@@H](C)CC)C(=O)N[C@@H](CCC(=O)O)C(=O)N[C@@H](CCC(=O)O)C(=O)NCC(=O)N[C@@H](CCC(N)=O)C(=O)N[C@@H](Cc1ccc(O)cc1)C(=O)N2 (some centres not stated)
Activity [1]: Dde | Activity [2]: Active | Activity [3]: Active | Activity [4]: Dde | Activity [5]: Dde | Kd [6]: 108 nM | Kd [7]: 2.8 nM
